Screening data: PubChem, several laboratories
GRK2 aptamer HTS – human GRK2 inhibition via aptamer displacement; P25098; bead flow cytometry, FAM-aptamer displacement from GRK2; inhibition of aptamer binding, % at 10 µM; 0.59% of 330,000 active; AID 488847;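 active = inhibition of aptamer binding above 40%, roughly 3 SD of noise, on plates passing a quality check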;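 note: median bead fluorescence of bound FAM aptamer so fluorescent compounds give negative values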
Target sequence (P25098 whole entry, looked up): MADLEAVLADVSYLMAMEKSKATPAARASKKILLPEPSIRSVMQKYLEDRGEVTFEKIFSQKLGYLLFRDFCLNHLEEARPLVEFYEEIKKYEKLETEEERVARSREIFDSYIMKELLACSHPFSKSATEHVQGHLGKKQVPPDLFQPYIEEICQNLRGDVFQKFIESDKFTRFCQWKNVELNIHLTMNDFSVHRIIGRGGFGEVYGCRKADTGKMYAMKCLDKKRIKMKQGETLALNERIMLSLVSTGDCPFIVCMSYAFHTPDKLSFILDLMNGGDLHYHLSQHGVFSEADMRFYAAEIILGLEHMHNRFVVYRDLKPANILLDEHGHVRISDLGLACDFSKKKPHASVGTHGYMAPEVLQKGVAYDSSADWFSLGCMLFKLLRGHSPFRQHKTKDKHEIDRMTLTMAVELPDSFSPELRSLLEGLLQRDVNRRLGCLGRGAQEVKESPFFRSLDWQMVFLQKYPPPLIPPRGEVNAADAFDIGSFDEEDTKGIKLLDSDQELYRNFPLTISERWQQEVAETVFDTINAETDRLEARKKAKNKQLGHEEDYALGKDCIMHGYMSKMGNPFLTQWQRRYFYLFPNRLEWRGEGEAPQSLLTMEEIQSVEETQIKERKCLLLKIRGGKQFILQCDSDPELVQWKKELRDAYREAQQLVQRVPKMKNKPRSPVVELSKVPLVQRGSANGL
ARNT-TACC3 inh – disrupts binding between human ARNT and TACC3 | AlphaScreen His-ARNT PAS-B/GST-TACC3 binding, luminescence; TACC3 fragment carries E629A point mutation | Q9Y6A5 | inhibition, % at 9.99 µM | 0.66% of 390,000 active;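 active = mean inhibition of replicates at least 50% and at least half of replicates each reaching 50%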;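 note: 0% = complete ARNT plus TACC3 wells and 100% = ARNT alone without TACC3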
DDE Tn7 FP inh – disrupts Tn7 cyclic peptide binding to fibrin D-Dimer-E complex | P02675 | FP displacement of FITC-Tn7 peptide from fibrin DD(E); 0% = median of compound wells per plate | inhibition, % at 8.3 µM | 0.13% of 370,000 active | AID 720508;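 active = inhibition above the mean of compounds falling within the control limits plus 3 SD of them, cut at about 14% in these data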;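 note: 0% = plate median of compound wells and 100% = 10 µM Aha-Tn7 peptide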
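Assay system: human fibrin DD(E) protein / Input: 2 µM fibrin DD(E) / Benchmarks: high control of 10 µM Aha-Tn7 peptide / Measured by: fluorescence polarization of the labelled Tn7 tracer / Medium: Tris buffer with calcium and detergent, pH 7.8 / Timing: 10 min compound pre-incubation, 3 h probe incubation at room temperature / Repeats: one replicate per compound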
CAL PDZ FP-1 – CAL PDZ (human) peptide binding inhibition | purified CAL PDZ, TMR-peptide fluorescence polarization, 1 h | Q9HD26 | inhibition, % at 24.9 µM | 0.92% of 300,000 active | AID 602252;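 active = mean inhibition of at least 30% with at least half of replicates also reaching 30%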;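 note: 0% = DMSO neutral control and 100% = excess unlabeled competitor peptide PRC23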
Tn6 DDE FP – disrupts Tn6 cyclic peptide binding to fibrin D-Dimer-E complex. P02675. Fibrin DD(E) TRITC-Tn6 fluorescence polarization displacement. inhibition, % at 8.3 µM. 0.21% of 370,000 active. AID 720509;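 active = inhibition above a per-campaign cutoff: mean of compounds within control limits plus 3 SD, cut at about 15% in these data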;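 note: 0% = median of all compound wells on the plate and 100% = blocking peptide control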
CAL PDZ FP-2 – human CAL PDZ-peptide interaction inhibition; Q9HD26; inhibition, % at 20 µM; AID 504414; 0.02% of 330,000 active; purified CAL PDZ, TMR-peptide fluorescence polarization, 1 h;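 active = highest replicate inhibition of at least 40%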;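 note: plate controls were DMSO neutral control wells for no effect and unlabeled competitor peptide control wells for full effect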
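Assay system – tagged CAL PDZ protein CerCALP, purified · Timing – 1 h at RT · Compound – single point, 20 µM · Measured by – fluorescence polarization from S- and P-plane intensities, G-factor corrected · Evaluation – inhibition from polarization loss · Probe or stimulus – TMR reporter peptide T*-PRC34 · Buffer or medium – pH 7.4 phosphate-saline buffer, reducing agent, detergent, IgG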
* = called active by the depositor; . = not tested or not shown. Most compounds without a hit are left out; they make up all but 1.8% or so of the library.

SMILES	GRK2 aptamer HTS	ARNT-TACC3 inh	DDE Tn7 FP inh	CAL PDZ FP-1	Tn6 DDE FP	CAL PDZ FP-2
CCOC(=O)NC(=O)/C(N=Nc1ccc(C(F)(F)F)cc1)=C(\C)O	0	.	-3	45*	-3	0
S=c1[nH]nc(-c2ccccn2)n1/N=C/c1ccccc1	2	57*	6	.	-1	0
CN(Cc1ccccc1Br)C(=O)CN1C(=O)NC2(CCCCCC2)C1=O	0	-7	1	39*	9	0
CCC(C)C(NC(=O)C(C)NC(=O)CNC(=O)CNC(=O)OCc1ccccc1)C(=O)OC (stereo not given)	0	0	1	47*	0	-1
CC(C)CN1C(=O)c2ccc(NC(=O)Cc3ccccc3)cc2C1=O	0	-2	8	74*	2	0
NC(=O)Nc1ccc(C(=O)OCC(=O)N(Cc2ccccc2)C2CCS(=O)(=O)C2)cc1 (stereo not given)	0	-6	2	37*	1	0
COc1ccccc1OCC(=O)NCc1cccs1	0	45*	4	-2	8	-1
Cc1ccc(CNC(=O)c2ccc(N3CCC4(CC3)CC(c3ccccc3)=NO4)c(NC(=O)c3c(Cl)cccc3Cl)c2)cc1	3	-6	-1	51*	1	1
O=C(O)c1ccc(Cl)c(S(=O)(=O)NCC2CCCO2)c1 (stereo not given)	7	-1	-1	0	-4	-1
Cn1c(SCC(N)=O)nnc1-c1ccc(S(=O)(=O)N2CCCC2)cc1	0	3	-9	42*	-5	0
Cc1cc(C)n(CC(O)CN(c2ccccc2)S(=O)(=O)c2ccccc2)n1 (stereo not given)	0	6	-5	.	3	-2
CC(=O)[C@H]1[C@@H]2C(=O)N(c3cccc(Cl)c3)C(=O)[C@@H]2[C@H]2c3ccccc3C=CN21	3	24*	-4	0	-1	0
O=C(COC(=O)c1cccs1)Nc1nnc(-c2ccccc2)o1	0	61*	-9	10	2	-2
CCCCCN(C(=O)CCC(=O)OCc1ccccc1F)c1c(N)n(CCCC)c(=O)[nH]c1=O	2	1	-3	17	4	-2
CC(C)[C@@H](C(=O)N1CCNCC1)n1cc(CCO)nn1	4	-3	1	-7	8	0
CC1CCN(c2oc(-c3ccco3)nc2S(=O)(=O)c2ccccc2)CC1	0	.	3	.	8	0
CCOC(=O)CSc1nnc(CNC(=O)c2cccc(C)c2)n1C	0	10	-1	76*	-2	4
O=C(C[C@H]1C[C@@H]2c3cc(NC(=O)Nc4ccccc4F)ccc3O[C@@H]2[C@H](CO)O1)NCc1ccc2c(c1)OCO2	.	3	.	.	.	.
CCOc1ccc(NS(=O)(=O)c2ccc(NC(=O)c3ccccc3C(=O)O)cc2)cc1	4	4	-1	76*	6	0
CCOc1cccc(N2CCN(CCNC(=O)Nc3ccc(C)cc3)CC2)c1C	0	-4	0	37*	6	0
Cc1ccc(C(=O)N/C(=C\c2ccco2)C(=O)NCCCn2ccnc2)cc1	0	98*	2	-7	-4	1
COc1ccc(C(C[N+](=O)[O-])c2c(C)[nH]n(-c3ccccc3)c2=O)cc1 (stereo not given)	2	72*	2	-3	-2	.
Cc1c(N=NC2=C(O)CCCC2=O)c(=O)n(-c2ccccc2)n1C	1	63*	1	-2	0	0
C[C@@H]1CN([C@@H](C)CO)C(=O)c2cccc(NC(=O)Nc3ccc(C(F)(F)F)cc3)c2O[C@H]1CN(C)C(=O)Nc1ccc(F)cc1	.	-1	.	.	.	.
Oc1ccc(/C=N/NC(=S)NCCN2CCOCC2)c(O)c1	2	60*	-6	.	5	0
SMILES	GRK2 aptamer HTS	ARNT-TACC3 inh	DDE Tn7 FP inh	CAL PDZ FP-1	Tn6 DDE FP	CAL PDZ FP-2
O=C(C[C@H]1C[C@@H]2c3cc(NC(=O)CC4CC4)ccc3O[C@@H]2[C@@H](CO)O1)NCC1CC1	.	2	.	.	.	.
Cc1noc(C)c1NC(=O)Nc1ccc2c(c1)C(=O)N([C@@H](C)CO)C[C@@H](C)[C@H](CN(C)S(=O)(=O)c1c(C)noc1C)OCCCC[C@H](C)O2	.	-2	.	.	.	.
Cc1ccc2nc(N3CCN(Cc4nnnn4C4CCCC4)CC3)c(C#N)cc2c1	5	-11	-3	55*	-10	-2
CC1(C(=O)NS(=O)(=O)c2ccc(Cl)cc2)CCN1C(=O)CCc1ccc(Cl)cc1Cl (stereo not given)	.	.	-1	.	6	.
CN(CC1CCCO1)S(=O)(=O)c1ccc(C(=O)Nc2nc(-c3ccccn3)cs2)cc1 (stereo not given)	4	59*	.	-1	.	-2
O=C(C[C@@H]1CC[C@H]2[C@@H](COC[C@@H](O)CN2Cc2ccc(Cl)cc2)O1)NCc1ccccc1Cl	.	6	.	.	.	.
Cc1ccccc1C(=O)c1cccn1CC(=O)NCCCN1CCCCC1	0	-9	2	-3	-10	-1
COC(=O)c1cn(NC(=O)c2ccc(OC)c(OC)c2)c(=O)c2ccccc12	0	-2	0	-1	3	0
COC(=O)C1CN(Cc2ccccc2)CCS(=O)(=O)N1Cc1ccc(C)cc1 (stereo not given)	.	.	1	.	7	.
CCOc1ccc(NC(=O)c2ccc(N3CC4CC(C3)c3cccc(=O)n3C4)c(NC(=O)c3ccncc3)c2)cc1 (stereo not given)	0	8	5	2	-3	-4
O=C(Nc1cc(Cl)ccc1N1CCOCC1)c1ccncc1	4	3	10	-4	-10	0
CN(C)C(=O)C[C@@H]1CC[C@@H]2[C@@H](COc3ccc(NC(=O)C4CC4)cc3C(=O)N2C)O1	.	1	.	.	.	.
CSc1cccc(NC(=O)CNC(=O)c2ccc3c(c2)OCO3)c1	3	-1	-1	61*	-4	-1
COc1cccc(CNC(=O)C[C@H]2CC[C@H]3[C@H](COc4ccc(NC(C)=O)cc4C(=O)N3C)O2)c1	.	0	.	.	.	.
C=C(C)C(=O)OCC(O)COc1ccc(C(C)(C)c2ccc(OCC(O)COC(=O)C(=C)C)cc2)cc1 (stereo not given)	2	-2	5	-1	-5	0
CC(C)NC(=O)N(C)C[C@@H]1OCCCC[C@@H](C)Oc2ccc(NC(=O)Cc3ccccc3)cc2C(=O)N([C@H](C)CO)C[C@@H]1C	.	-11	.	.	.	.
C=CCc1c(C)nc(C)nc1N/N=C/c1ccc([N+](=O)[O-])cc1	1	3	4	8	-3	.
Nc1[nH]c(N=NC(=O)c2ccccc2O)c2ccccc12	0	60*	8	-2	1	0
O=C(C=Cc1ccc2c(c1)OCO2)OCC=Cc1ccc2c(c1)OCO2	.	1	-4	53*	5	1
Cc1noc(C)c1S(=O)(=O)N(C)C[C@H]1OCc2ccccc2-c2c(n(C)c3ccccc23)C(=O)N([C@@H](C)CO)C[C@H]1C	.	7	.	.	.	.
CCc1nnc(NC(=O)CN2CCN(Cc3ccccc3C)CC2)s1	2	1	-6	0	-2	1
COc1cc2c(c(OCC(=O)NC(C)C)c1)C(=O)O[C@@H](C)CCCC(=O)CCCCC2	1	2	-2	-24	9	-1
